{"source": "ChEMBL document CHEMBL1671620", "about": "“Mutations in the fks1 gene in Candida albicans, C. tropicalis, and C. krusei correlate with elevated caspofungin MICs uncovered in AM3 medium using the method of the European Committee on Antibiotic Susceptibility Testing” (2008)", "key": {"[1]": {"test_system": "Candida albicans", "experiment": "Antifungal activity against Candida albicans isolate B311 expressing wild type 1,3-beta-glucan synthase grown on AM3 media after 48 hrs by EUCAST microdilution method", "format": "functional", "conditions": "isolate B311, 24 h, in the assay text read “24 hrs” for “48 hrs”", "how_it_was_run": "(§1)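 EUCAST (AFST-EUCAST) broth microdilution with caspofungin at 0.015 to 8 μg/ml final, in AM3 with glucose added to 2% final. Final inoculum was 10⁵ yeast cells/ml, with microplates prepared in batches and stored at −20°C. Plates were incubated at 35°C in humid ambient air and read spectrophotometrically after shaking at 24 h and 48 h. MIC was ≥50% growth reduction versus drug-free well; 90% end point also read at both times.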"}, "[2]": {"test_system": "Candida albicans", "experiment": "Antifungal activity against Candida albicans isolate 6 expressing wild type 1,3-beta-glucan synthase grown on AM3 media after 48 hrs by EUCAST microdilution method", "format": "functional", "conditions": "isolate 6, 24 h, in the assay text read “after 24 hrs” for “after 48 hrs”", "how_it_was_run": "as §1"}, "[3]": {"test_system": "Candida albicans", "experiment": "Antifungal activity against Candida albicans isolate 9 expressing wild type 1,3-beta-glucan synthase grown on AM3 media after 48 hrs by EUCAST microdilution method", "format": "functional", "conditions": "isolate 9, 24 h, in the assay text read “after 24 hrs” for “after 48 hrs”", "how_it_was_run": "as §1"}, "[4]": {"test_system": "Candida albicans", "experiment": "Antifungal activity against Candida albicans isolate 11 expressing wild type 1,3-beta-glucan synthase grown on AM3 media after 48 hrs by EUCAST microdilution method", "format": "functional", "conditions": "isolate 11, 24 h, in the assay text read “after 24 hrs” for “after 48 hrs”", "how_it_was_run": "as §1"}, "[5]": {"test_system": "Candida albicans", "experiment": "Antifungal activity against Candida albicans isolate 16 expressing wild type 1,3-beta-glucan synthase grown on AM3 media after 48 hrs by EUCAST microdilution method", "format": "functional", "conditions": "isolate 16, 24 h, in the assay text read “after 24 hrs” for “after 48 hrs”", "how_it_was_run": "as §1"}, "[6]": {"test_system": "Candida albicans", "experiment": "Antifungal activity against Candida albicans isolate 17 expressing wild type 1,3-beta-glucan synthase grown on AM3 media after 48 hrs by EUCAST microdilution method", "format": "functional", "conditions": "isolate 17, 24 h, in the assay text read “after 24 hrs” for “after 48 hrs”", "how_it_was_run": "as §1"}, "[7]": {"test_system": "Candida albicans", "experiment": "Antifungal activity against Candida albicans isolate 7 expressing wild type 1,3-beta-glucan synthase grown on AM3 media after 48 hrs by EUCAST microdilution method", "format": "functional", "conditions": "isolate 7, 24 h, in the assay text read “after 24 hrs” for “after 48 hrs”", "how_it_was_run": "as §1"}, "[8]": {"test_system": "Candida albicans", "experiment": "Antifungal activity against Candida albicans isolate 10 expressing wild type 1,3-beta-glucan synthase grown on AM3 media after 48 hrs by EUCAST microdilution method", "format": "functional", "conditions": "isolate 10, 24 h, in the assay text read “after 24 hrs” for “after 48 hrs”", "how_it_was_run": "as §1"}, "[9]": {"test_system": "Candida tropicalis", "experiment": "Antifungal activity against Candida tropicalis ATCC 750 expressing wild type 1,3-beta-glucan synthase grown on RPMI media after 48 hrs by EUCAST microdilution method", "format": "functional", "conditions": "ATCC 750, 24 h, in the assay text read “24 hrs” for “48 hrs”", "how_it_was_run": "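EUCAST (AFST-EUCAST) broth microdilution with caspofungin at 0.015 to 8 μg/ml final, in RPMI 1640 buffered to pH 7.0 with 0.165 M MOPS and glucose added to 2% final. Final inoculum was 10⁵ yeast cells/ml. Plates were incubated at 35°C in humid ambient air and read spectrophotometrically after shaking at 24 h and 48 h. MIC was ≥50% growth reduction versus drug-free well; 90% end point also read at both times.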"}, "[10]": {"test_system": "Candida tropicalis", "experiment": "Antifungal activity against Candida tropicalis isolate 1 expressing wild type 1,3-beta-glucan synthase grown on AM3 media after 48 hrs by EUCAST microdilution method", "format": "functional", "conditions": "isolate 1, 24 h, in the assay text read “24 hrs” for “48 hrs”", "how_it_was_run": "as §1"}, "[11]": {"test_system": "Pichia kudriavzevii", "experiment": "Antifungal activity against Candida krusei ATCC 6258 expressing wild type 1,3-beta-glucan synthase grown on RPMI media after 24 hrs by EUCAST microdilution method", "conditions": "ATCC 6258, 24 h"}, "[12]": {"test_system": "Candida albicans", "experiment": "Antifungal activity against Candida albicans isolate 18 expressing wild type 1,3-beta-glucan synthase grown on AM3 media after 24 hrs by EUCAST microdilution method", "conditions": "isolate 18, 24 h"}, "[13]": {"test_system": "Candida albicans", "experiment": "Antifungal activity against Candida albicans isolate 1 expressing wild type 1,3-beta-glucan synthase grown on RPMI media after 24 hrs by EUCAST microdilution method", "conditions": "isolate 1, 24 h"}, "[14]": {"test_system": "Candida albicans", "experiment": "Antifungal activity against Candida albicans isolate 2 expressing wild type 1,3-beta-glucan synthase grown on RPMI media after 24 hrs by EUCAST microdilution method", "conditions": "isolate 2, 24 h"}, "[15]": {"test_system": "Candida albicans", "experiment": "Antifungal activity against Candida albicans isolate 8 expressing wild type 1,3-beta-glucan synthase grown on RPMI media after 24 hrs by EUCAST microdilution method", "conditions": "isolate 8, 24 h"}, "[16]": {"test_system": "Candida albicans", "experiment": "Antifungal activity against Candida albicans isolate 7 expressing wild type 1,3-beta-glucan synthase grown on RPMI media after 24 hrs by EUCAST microdilution method", "conditions": "isolate 7, 24 h"}, "[17]": {"test_system": "Candida albicans", "experiment": "Antifungal activity against Candida albicans isolate 13 expressing wild type 1,3-beta-glucan synthase grown on RPMI media after 24 hrs by EUCAST microdilution method", "conditions": "isolate 13, 24 h"}, "[18]": {"test_system": "Candida albicans", "experiment": "Antifungal activity against Candida albicans isolate 12 expressing wild type 1,3-beta-glucan synthase grown on RPMI media after 24 hrs by EUCAST microdilution method", "conditions": "isolate 12, 24 h"}, "[19]": {"test_system": "Candida albicans", "experiment": "Antifungal activity against Candida albicans isolate 16 expressing wild type 1,3-beta-glucan synthase grown on RPMI media after 24 hrs by EUCAST microdilution method", "conditions": "isolate 16, 24 h"}, "[20]": {"test_system": "Candida albicans", "experiment": "Antifungal activity against Candida albicans isolate 10 expressing wild type 1,3-beta-glucan synthase grown on RPMI media after 24 hrs by EUCAST microdilution method", "conditions": "isolate 10, 24 h"}, "[21]": {"test_system": "Pichia kudriavzevii", "experiment": "Antifungal activity against Candida krusei isolate 1 harboring 1,3-beta-glucan synthase HS1 point mutant grown on AM3 media after 24 hrs by EUCAST microdilution method", "conditions": "isolate 1, 24 h"}, "[22]": {"test_system": "Candida albicans", "experiment": "Antifungal activity against Candida albicans isolate 21 harboring 1,3-beta-glucan synthase HS1 point mutant grown on AM3 media after 24 hrs by EUCAST microdilution method", "conditions": "isolate 21, 24 h"}, "[23]": {"test_system": "Candida albicans", "experiment": "Antifungal activity against Candida albicans isolate 21 harboring 1,3-beta-glucan synthase HS1 point mutant grown on RPMI media after 24 hrs by EUCAST microdilution method", "conditions": "isolate 21, 24 h"}, "[24]": {"test_system": "Candida albicans", "experiment": "Antifungal activity against Candida albicans isolate 23 harboring 1,3-beta-glucan synthase HS2 point mutant grown on RPMI media after 24 hrs by EUCAST microdilution method", "conditions": "isolate 23, 24 h"}, "[25]": {"test_system": "Candida albicans", "experiment": "Antifungal activity against Candida albicans isolate 24 harboring 1,3-beta-glucan synthase HS1 point mutant grown on RPMI media after 24 hrs by EUCAST microdilution method", "conditions": "isolate 24, 24 h"}}}
{"compound": "CC[C@H](C)C[C@H](C)CCCCCCCCC(=O)N[C@H]1C[C@@H](O)[C@@H](NCCN)NC(=O)[C@@H]2[C@@H](O)CCN2C(=O)[C@H]([C@H](O)CCN)NC(=O)[C@H]([C@H](O)[C@@H](O)c2ccc(O)cc2)NC(=O)[C@@H]2C[C@@H](O)CN2C(=O)[C@H]([C@@H](C)O)NC1=O", "note": "[CASPOFUNGIN]", "values": [{"measurement": "MIC", "setting": "[1]", "result": 0.06, "unit": "µg/mL"}, {"measurement": "MIC", "setting": "[2]", "result": 0.03, "unit": "µg/mL"}, {"measurement": "MIC", "setting": "[3]", "result": 0.03, "unit": "µg/mL"}, {"measurement": "MIC", "setting": "[4]", "result": 0.03, "unit": "µg/mL"}, {"measurement": "MIC", "setting": "[5]", "result": 0.03, "unit": "µg/mL"}, {"measurement": "MIC", "setting": "[6]", "result": 0.03, "unit": "µg/mL"}, {"measurement": "MIC", "setting": "[7]", "result": 0.06, "unit": "µg/mL"}, {"measurement": "MIC", "setting": "[8]", "result": 0.06, "unit": "µg/mL"}, {"measurement": "MIC", "setting": "[9]", "result": 0.5, "unit": "µg/mL"}, {"measurement": "MIC", "setting": "[10]", "result": 0.06, "unit": "µg/mL"}, {"measurement": "MIC", "setting": "[11]", "result": 1, "unit": "µg/mL"}, {"measurement": "MIC", "setting": "[12]", "result": 0.015, "unit": "µg/mL"}, {"measurement": "MIC", "setting": "[13]", "result": 0.25, "unit": "µg/mL"}, {"measurement": "MIC", "setting": "[14]", "result": 0.25, "unit": "µg/mL"}, {"measurement": "MIC", "setting": "[15]", "result": 0.5, "unit": "µg/mL"}, {"measurement": "MIC", "setting": "[16]", "result": 0.5, "unit": "µg/mL"}, {"measurement": "MIC", "setting": "[17]", "result": 0.5, "unit": "µg/mL"}, {"measurement": "MIC", "setting": "[18]", "result": 0.5, "unit": "µg/mL"}, {"measurement": "MIC", "setting": "[19]", "result": 0.5, "unit": "µg/mL"}, {"measurement": "MIC", "setting": "[20]", "result": 0.5, "unit": "µg/mL"}, {"measurement": "MIC", "setting": "[21]", "result": 4, "unit": "µg/mL"}, {"measurement": "MIC", "setting": "[22]", "result": 1, "unit": "µg/mL"}, {"measurement": "MIC", "setting": "[23]", "result": 2, "unit": "µg/mL"}, {"measurement": "MIC", "setting": "[24]", "result": 2, "unit": "µg/mL"}, {"measurement": "MIC", "setting": "[25]", "result": 4, "unit": "µg/mL"}]}
